Most compounds without a hit are left out; they make up all but 9.4% or so of the library.
Lmaj promast – Leishmania major promastigote growth inhibition | Leishmania major promastigotes, resazurin fluorescence viability | inhibition, % at 10 µM | 9% of 200,000 active | AID 1063; in the data active = inhibition above about 50%;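 note: promastigotes grown with compound for 44 hours at 28 °C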
SKKanGAS inh – inhibitors of SKKanGAS S. pyogenes growth in kanamycin (SK-promoter or general growth effect). BacTiter-Glo, 6 h. inhibition, % at 7.5 µM. 1.3% of 300,000 active;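 active = mean replicate score, as percent of positive control median, at least 50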;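 note: strain carries kanamycin resistance gene driven by streptokinase promoter and grows in 40 µg/ml kanamycin; loss of luminescence reflects streptokinase promoter inhibition or plain growth inhibition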
Mdm2 MdmX PPI – human Mdm2/MdmX binding inhibition | SaOS-2 split-luciferase Mdm2/MdmX complementation, luminescence | inhibition, % at 8 µM | 3% of 330,000 active | O15151+Q00987;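 active = inhibition of at least 50% at 8 µM in the primary screen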
CSC inhib – cancer stem cell inhibition; inhibition, % at 7.5 µM; 1.1% of 300,000 active; cancer stem cell-like cells viability, luminescence; AID 2717; in the data active = inhibition above about 75%; tested in HMLE shEcad cells
T cruzi inh – blocks replication of Trypanosoma cruzi; 1.4% of 300,000 active; T. cruzi beta-gal in NIH3T3, luminescence, 90 h; inhibition, % (no concentration beside the values);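 active = mean inhibition across valid replicates above about 55%, limit read from the data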;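 note: signal also drops with host cell toxicity which is not excluded here; higher percent means less beta-gal luminescence so fewer parasites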
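compound dosing = single 50 nL compound addition per well in DMSO | material = NIH/3T3 host cells with β-galactosidase reporter T. cruzi | input = 5,000 host fibroblasts per well | timing = ≥90 h infection period, 3 h prior cell attachment | read-out basis = percent inhibition of parasite-derived β-gal signal | detection = GalScreen β-gal luminescence, detergent lysis, 60 min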
Beta apoptosis – beta cell apoptosis inhibition. INS-1E cytokine-induced death, ATP luminescence, 48 h; percent of positive-control rescue, neutral wells zero. protection from apoptosis, % (concentration not given with the values). 0.8% of 300,000 active. AID 435005;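 active = Every replicate reaches about 75%, or at least half do and their mean reaches it too, limit read from the data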;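 note: higher means more ATP so stronger rescue from cytokine killing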
Numbers stand for hits; – = inactive; · = not tested or not shown.

SMILES	Lmaj promast	SKKanGAS inh	Mdm2 MdmX PPI	CSC inhib	T cruzi inh	Beta apoptosis
Cc1ccc(Cl)cc1N1CCN(c2cccc[n+]2C)CC1	74	–	–	–	–	–
O=C(O)CCC(=O)NNC(=O)c1cccc(Br)c1	60	–	–	–	–	–
Cc1cc(C)c(OCCOCCN(C)C)c(Br)c1	96.3	–	–	–	–	–
Cc1ccc(N2C(=O)CC(N(CCc3ccccc3)C(=S)Nc3ccc(N(C)C)cc3)C2=O)cc1 (stereo unspecified)	–	–	–	95	–	–
COc1ccc(CCN(/C=C2\Sc3ccccc3C2=O)C(C)=O)cc1OC	·	–	–	–	–	–
O=C(c1ccc(Cl)cc1)c1cnc(-c2ccccc2)s1	–	·	·	·	·	·
O=C(Nc1ccc(NC(=O)C2CC2)nc1)c1ccco1	–	–	–	–	–	–
Cc1nnc2c3ccccc3c(-c3cccc4ccccc34)nn12	–	·	·	·	·	·
CCOC(=O)C1=c2/c(=C/c3ccncc3)c(N)c(C(=O)OC)n2C(=O)C(c2ccncc2)S1 (stereo unspecified)	56	–	–	–	–	–
Cc1ccc(CNCc2cccnc2)cc1	93	–	–	–	–	–
Cc1ccc(/C=N/n2nnnc2N)cc1	·	–	–	–	–	–
Nc1cc(=O)[nH]c(SCc2ccc(Cl)cc2)n1	69	–	–	–	–	–
Cc1ccc(NC(=O)Cc2nc(CN(C)CC(=O)Nc3ccc(C)cc3)cs2)cc1	·	·	–	·	·	–
O=C(O)CS(=O)(=O)CC(=O)NCc1cccc(C(F)(F)F)c1	–	–	–	–	–	–
CCOC(=O)c1cnc2ccc(OCC)cc2c1N1CCN(c2ccccc2)CC1	–	–	–	–	–	105
Cc1ccc(SCCOCCN2CC(C)OC(C)C2)cc1 (stereo unspecified)	·	–	–	–	57.2	–
CCOc1ccc(NC(=O)CSc2nc3ccccc3nc2N2CCOCC2)cc1	·	–	–	–	–	–
Cc1ccccc1NC(=O)NCCc1nc2ccccc2[nH]1	–	–	–	–	–	–
CC(/C=C1\SC(=S)N(C(C(=O)O)c2ccccc2)C1=O)=C\c1ccccc1 (stereo unspecified)	·	60.6	–	–	–	–
CCC1(C)Cc2ccccc2-c2nc(NCCO)n(-c3ccc(C)cc3)c(=O)c21 (stereo unspecified)	63	–	–	–	–	–
CN(c1ccc(C(=O)NCCSCc2ccccc2)cc1)S(=O)(=O)c1ccccc1	82	–	–	–	–	–
Cc1ccc(CCNC(=O)CN2C(=O)COc3ccccc32)cc1	–	–	–	–	67.0	–
Cc1cccc(-n2cnc(C(=O)NNC(=S)Nc3ccc(Cl)cc3)c2)n1	100.0	–	–	–	–	–
COc1ccccc1N1CCN(S(=O)(=O)CCNC(=O)Cc2ccc(F)cc2)CC1	·	–	–	–	–	–
COCCn1nnnc1C(c1ccc(OC)c(OC)c1)N1CCc2ccccc21 (stereo unspecified)	–	–	–	–	–	–
SMILES	Lmaj promast	SKKanGAS inh	Mdm2 MdmX PPI	CSC inhib	T cruzi inh	Beta apoptosis
OCC(Cc1ccccc1)Nc1c2ccccc2nc2ccccc12 (stereo unspecified)	–	–	–	–	–	–
CCn1nc(NC(=O)Cc2ccc(OC)cc2)c2cc3cccc(C)c3nc21	·	–	–	–	–	–
CC(OC(=O)C1CCC1)C(=O)Nc1cc(Cl)cc(Cl)c1 (stereo unspecified)	·	–	–	–	–	–
COc1ccc(CCNC(=O)COc2ccc(C)nc2[N+](=O)[O-])cc1	–	–	–	–	–	–
COc1cc2c(C(=O)N3CCOCC3)c(CSc3ccccc3)n(C)c2cc1Br	–	–	–	–	–	–
COC(=O)CSc1cc(SCC(=O)OC)c(C#N)c(SCC(=O)OC)c1	64	–	–	–	–	–
O=C(CSc1ncn[nH]1)CSc1ncn[nH]1	–	–	–	–	–	–
CSc1ccccc1NC(=O)CN1C(=O)C2CC=CCC2C1=O (stereo unspecified)	·	·	–	·	·	·
CC1CCN(CCCCOc2ccc(C(=O)c3ccccc3)cc2)CC1	99	–	–	–	–	·
O=C(Cn1nnc(-c2ccc(CN3CCOCC3)cc2)n1)N1CCCc2ccccc21	83.6	–	–	–	–	–
Cn1c(=O)n(C)c2cc(NC(=O)c3cccc([N+](=O)[O-])c3)c(Br)cc21	59.8	–	–	·	–	–
Cc1ccc(C)c(NC(=O)c2cc([N+](=O)[O-])cc([N+](=O)[O-])c2)c1	·	–	–	–	–	–
COc1ccc(Cl)cc1N(CC(=O)Nc1cccc(SC)c1)S(C)(=O)=O	61.5	–	–	–	–	–
COCCNc1nnc(SCC(=O)Nc2cc(-c3ccccc3)nn2-c2ccccc2)s1	–	–	–	–	–	–
COc1cc(CNc2ncc(-c3ccc(Cl)cc3)n2C)cc(OC)c1OC	·	–	–	–	–	–
O=C(Nc1ccc2nc(-c3cccnc3)[nH]c2c1)C12CC3CC(CC(C3)C1)C2	77.4	–	–	–	–	–
COc1ccc(C(C)(C)C)cc1NC(=O)CSc1ncn[nH]1	·	·	–	·	·	·
Cc1cc(Br)ccc1OCCCCN1CCCCC1	100	–	–	–	64	–
O=S(=O)(/C=C/c1ccccc1)N1CCN(Cc2ccccc2)CC1	78	–	–	–	–	–
Cc1nc2ccc(CN(C)c3ccc(C(=O)N[C@@H](CCC(=O)O)C(=O)O)s3)cc2c(=O)[nH]1	·	–	·	75.3	–	–
CCOC(=O)CSCC(=O)N1N=C(c2cccs2)CC1c1ccc(F)cc1 (stereo unspecified)	–	–	–	–	–	–
Cc1ccc(CNCc2cccnc2)s1	66	–	–	–	–	–
CCCSc1nsc(NC(=O)CCC)n1	–	–	–	–	56.4	–
Cc1ccccc1CSc1nnc(C)c(=O)n1N	–	–	–	–	–	–
O=C(c1cccs1)N1CCN(Cc2ccccc2)CC1	–	–	–	–	–	–
O=C(Nc1ccccc1)NC1(C(=O)NCc2ccc3c(c2)OCO3)CCCCC1	58	–	–	–	–	–

Screening data: PubChem BioAssay, several laboratories
